Reference: ChEMBL document CHEMBL4428083, “Mitochondrial-Targeting MET Kinase Inhibitor Kills Erlotinib-Resistant Lung Cancer Cells” (ACS Med Chem Lett, 2016)
Activity calls are given as the source filed them. No cut-off for these calls is given here.

Assays:
[1] = molecular target: Hepatocyte growth factor receptor (Homo sapiens) (UniProt P08581); test: Inhibition of MET phosphorylation at Y1234/1235 in mitochondria isolated from compound treated erlotinib-resistant human HCC827B cells at 4 uM after 24 hrs by immunoblot analysis
How it was run: (§1)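 HCC827B cells exposed to 4 μM compound for 24 h; whole-cell lysates and mitochondria then isolated from treated cells and immunoblotted for p-MET Y1234/1235. Each lane held 10 μg protein; loading controls were actin (whole cells) and SDHA (mitochondria).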

[2] = Drug uptake in mitochondria of erlotinib-resistant human HCC827B cells assessed as R1 gated population at 4 uM after 1 hr by MTR staining based FACS analysis (reference value: >98%); format: ADME
[3] = molecular target: Hepatocyte growth factor receptor (Homo sapiens) (UniProt P08581); test: Inhibition of MET phosphorylation at Y1234/1235 in mitochondria isolated from erlotinib-resistant human HCC827B cells at 4 uM after 1 to 1.5 hrs by immunoblot analysis
How it was run: (§2)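 Whole HCC827B cells, or mitochondria first purified from them, were treated separately with 4 μM compound for 1 and 1.5 h, then immunoblotted for p-MET Y1234/1235. Each lane held 10 μg protein; loading controls were SDHA for mitochondria and actin for whole cells.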

HCC827 [4] = test: Induction of apoptosis in erlotinib-resistant human HCC827B cells assessed as increase in cleaved PARP level at 4 uM measured up to 60 hrs by immunoblot analysis; format: functional, cell-based
How it was run: (§3)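 HCC827B cells treated with 4 μM compound; whole-cell lysates collected at 12, 24, 36, 48 and 60 h and immunoblotted for cleaved PARP and cleaved caspases 3 and 7. Control was untreated cells at 0 h; GAPDH was the loading control.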

HCC827 [5] = test: Cytotoxicity against erlotinib-sensitive human HCC827A cells assessed as reduction in cell viability after 72 hrs by MTT assay; format: functional, cell-based; settings: HCC827, 72 h
How it was run: (§4)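 Colorimetric tetrazolium assay after 72 h exposure; IC50 derived from viability. Comparisons between compounds by unpaired Student's t test.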

[6] = molecular target: Hepatocyte growth factor receptor (Homo sapiens) (UniProt P08581); test: Inhibition of MET phosphorylation at Y1234/1235 in erlotinib-resistant human HCC827B cells at 4 uM after 1 to 1.5 hrs by immunoblot analysis; how it was run: as §2
[7] = Drug uptake in mitochondria of human HeLa cells at 4 uM after 3 hrs by MTR dye/Hoechst 33342 staining based confocal microscopy; format: ADME
How it was run: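 HeLa cells were exposed to 4 μM compound for 3 h, then stained with MitoTracker Red and Hoechst 33342 and imaged by confocal microscopy. Intrinsic compound green fluorescence (Ex 460, Em 520 nm) was compared for overlap with MTR.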

HCC827 [8] = test: Effect on total MET expression level in erlotinib-resistant human HCC827B cells at 4 uM after 1 to 1.5 hrs by immunoblot analysis; format: ADME, cell-based; settings: hcc827, 4 µM
HCC827 [9] = test: Induction of apoptosis in erlotinib-resistant human HCC827B cells assessed as increase in cleaved caspase 3 level at 4 uM measured up to 60 hrs by immunoblot analysis; format: functional, cell-based; how it was run: as §3
TAMH = test: Cytotoxicity against TAMH assessed as reduction in cell viability after 24 hrs by cell titer glo based luminescence assay; settings: Mus musculus
How it was run: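 TAMH (TGFα-transformed murine hepatocytes; stable, nontumorigenic, metabolically competent line) exposed to compound for 24 h; IC50 from viability.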

HCC827 [10] = test: Induction of apoptosis in erlotinib-resistant human HCC827B cells assessed as increase in cleaved caspase 7 level at 4 uM measured up to 60 hrs by immunoblot analysis; format: functional, cell-based; how it was run: as §3
HCC827 [11] = test: Cytotoxicity against erlotinib-resistant human HCC827B cells expressing MET assessed as reduction in cell viability after 72 hrs by MTT assay; format: functional, cell-based; settings: HCC827, 72 h; how it was run: as §4
[12] = Effect on total MET expression level in mitochondria isolated from erlotinib-resistant human HCC827B cells at 4 uM after 1 to 1.5 hrs by immunoblot analysis; format: ADME
[13] = molecular target: Hepatocyte growth factor receptor (Homo sapiens) (UniProt P08581); test: Inhibition of MET phosphorylation at Y1234/1235 in erlotinib-resistant human HCC827B cells at 4 uM after 24 hrs by immunoblot analysis; how it was run: as §1
[14] = Drug uptake in mitochondria of erlotinib-resistant human HCC827B cells assessed as R1 gated population at 4 uM after 1 hr by FACS analysis (reference value: >98%); format: ADME
HCC827 [15] = test: Cytotoxicity against erlotinib-resistant human HCC827B cells assessed as cell viability at 1 uM after 72 hrs by MTT assay; format: functional; settings: HCC827, 72 h, read-out: Activity
How it was run: (§5)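 Colorimetric tetrazolium viability assay with erlotinib at 1 μM; % viability reported, n = 3.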

HCC827 [16] = test: Cytotoxicity against erlotinib-sensitive human HCC827A cells assessed as cell viability at 1 uM after 72 hrs by MTT assay; format: functional; settings: HCC827, 72 h, read-out: Activity; how it was run: as §5

Sequence of Hepatocyte growth factor receptor (Homo sapiens) (P08581 whole entry): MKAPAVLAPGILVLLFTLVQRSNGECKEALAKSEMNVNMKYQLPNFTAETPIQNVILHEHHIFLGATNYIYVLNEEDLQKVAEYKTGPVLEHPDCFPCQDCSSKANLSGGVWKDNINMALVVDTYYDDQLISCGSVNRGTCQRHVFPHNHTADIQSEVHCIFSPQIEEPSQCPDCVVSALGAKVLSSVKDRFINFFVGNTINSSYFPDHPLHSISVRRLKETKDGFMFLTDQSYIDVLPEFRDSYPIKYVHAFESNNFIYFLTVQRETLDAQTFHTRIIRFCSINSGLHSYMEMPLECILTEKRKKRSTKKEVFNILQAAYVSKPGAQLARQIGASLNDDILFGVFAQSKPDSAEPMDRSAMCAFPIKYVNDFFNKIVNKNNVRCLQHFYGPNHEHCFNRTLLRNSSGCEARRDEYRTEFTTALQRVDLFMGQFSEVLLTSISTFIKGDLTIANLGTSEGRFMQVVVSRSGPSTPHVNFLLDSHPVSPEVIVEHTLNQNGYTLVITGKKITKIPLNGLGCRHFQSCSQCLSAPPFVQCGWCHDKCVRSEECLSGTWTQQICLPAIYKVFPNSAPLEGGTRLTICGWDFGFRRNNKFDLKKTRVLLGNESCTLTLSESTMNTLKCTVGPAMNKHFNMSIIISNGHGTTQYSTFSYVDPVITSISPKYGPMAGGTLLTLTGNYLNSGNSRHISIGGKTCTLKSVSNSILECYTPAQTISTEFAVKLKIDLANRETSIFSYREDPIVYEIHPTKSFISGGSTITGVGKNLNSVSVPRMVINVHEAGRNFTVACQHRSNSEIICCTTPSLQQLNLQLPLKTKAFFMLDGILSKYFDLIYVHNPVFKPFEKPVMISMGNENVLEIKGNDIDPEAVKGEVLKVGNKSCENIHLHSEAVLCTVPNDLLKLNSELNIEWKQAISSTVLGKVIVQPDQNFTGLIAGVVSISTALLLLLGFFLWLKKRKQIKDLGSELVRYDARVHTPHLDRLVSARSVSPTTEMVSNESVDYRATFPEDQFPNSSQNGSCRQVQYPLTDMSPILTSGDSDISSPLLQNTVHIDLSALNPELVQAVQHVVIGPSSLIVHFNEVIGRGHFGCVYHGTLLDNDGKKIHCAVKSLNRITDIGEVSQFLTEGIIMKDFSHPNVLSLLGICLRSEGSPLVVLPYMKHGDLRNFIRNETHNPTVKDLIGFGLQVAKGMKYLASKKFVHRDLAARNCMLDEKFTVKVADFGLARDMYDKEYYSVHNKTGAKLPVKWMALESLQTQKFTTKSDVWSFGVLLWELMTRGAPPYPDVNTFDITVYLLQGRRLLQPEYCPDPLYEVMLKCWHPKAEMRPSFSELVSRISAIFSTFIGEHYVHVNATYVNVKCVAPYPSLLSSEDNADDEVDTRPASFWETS

inhibition [1]	Drug uptake [2] [%]	inhibition [3]	inhibition [6]	Drug uptake [7]	inhibition [13]	Drug uptake [14] [%]	SMILES	Activity (HCC827 [4])	IC50 (HCC827 [5]) [µM]	Activity (HCC827 [8])	Activity (HCC827 [9])	IC50 (TAMH) [µM]	Activity (HCC827 [10])	IC50 (HCC827 [11]) [µM]	Activity [12]	viability at 1 µM (HCC827 [15]) [%]	viability at 1 µM (HCC827 [16]) [%]
Active	35	inactive	Active	Not Active	–	–	Cc1[nH]c(/C=C2\C(=O)Nc3ccc(S(=O)(=O)Cc4c(Cl)cccc4Cl)cc32)c(C)c1C(=O)N1CCC[C@@H]1CN1CCCC1 [PHA-665752]	Active	15.7	Non-Toxic	Active	8.9	Active	8.9	Non-Toxic	–	–
Active	95	inactive	Active	Active	Active	98	Cc1[nH]c(/C=C2\C(=O)Nc3ccc(S(=O)(=O)Cc4c(Cl)cccc4Cl)cc32)c(C)c1C(=O)NCC[P+](c1ccccc1)(c1ccccc1)c1ccccc1.[Br-]	Active	16.7	Non-Toxic	Active	15.1	Active	5.3	Non-Toxic	–	–
–	–	–	–	–	–	–	C#Cc1cccc(Nc2ncnc3cc(OCCOC)c(OCCOC)cc23)c1 [ERLOTINIB]	–	–	–	–	–	–	–	–	72.4	22.4
